Test results from ChEMBL document CHEMBL2150846, “Optimization of an ether series of mGlu5 positive allosteric modulators: molecular determinants of MPEP-site interaction crossover” (Bioorg Med Chem Lett, 2012).
One block for each compound: values may come before it. Activity calls are given as the source filed them. No cut-off for these calls is given here.

Tests used:
[1] = molecular target: T1, Metabotropic glutamate receptor 5 (Rattus norvegicus, UniProt P31424); assay: Positive allosteric modulation of rat mGluR5 expressed in human HEK293 cells assessed as calcium mobilization; assay type: functional, cell-based
How it was run: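 Calcium mobilization in HEK293 cells expressing rat mGlu5, used to obtain functional EC50. pEC50 is the mean of three independent determinations, with coefficient of variation <0.05.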

[2] = molecular target: Metabotropic glutamate receptor 5 (Rattus norvegicus) (UniProt P31424); assay: Displacement of [3H]methoxyPEPy from rat mGluR5 expressed in human HEK293 cells at 10 uM after 1 hr by scintillation counter; assay type: cell-based
How it was run: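 Single-concentration binding to the MPEP site, read as % displacement of [3H]methoxyPEPy at 10 μM test compound. Values are the average of two determinations.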

[3] = molecular target: T1, Metabotropic glutamate receptor 5; assay: Displacement of [3H]methoxyPEPy from rat mGluR5 expressed in human HEK293 cells after 1 hr by scintillation counter; assay type: cell-based
[4] = Plasma protein binding in human plasma
Brain [5] = assay: Fraction unbound in rat brain; assay type: ADME, tissue-based
[6] = system: Metabotropic glutamate receptor 5 (Rattus norvegicus), P31424 [A809V]; assay: Positive allosteric modulation of wild type rat mGlu5 receptor A809V mutant expressed in human HEK293 cells assessed as glutamate concentration response curve at 1 uM; assay type: cell-based
[7] = molecular target: Metabotropic glutamate receptor 3 (Homo sapiens, UniProt Q14832); assay: Positive allosteric modulation of mGluR3
[8] = molecular target: Metabotropic glutamate receptor 7 (Homo sapiens, UniProt Q14831); assay: Positive allosteric modulation of mGluR7
[9] = molecular target: Metabotropic glutamate receptor 8 (Homo sapiens, UniProt O00222); assay: Positive allosteric modulation of mGluR8
[10] = system: Metabotropic glutamate receptor 5 (Rattus norvegicus), P31424 [P654F]; assay: Positive allosteric modulation of wild type rat mGlu5 receptor P654F mutant expressed in human HEK293 cells assessed as glutamate concentration response curve at 1 uM; assay type: cell-based
[11] = Plasma protein binding in rat plasma
Brain [12] = assay: Ratio of AUC in rat brain to AUC in rat plasma at 10 mg/kg, po; assay type: ADME, organism-based; parameters: dose 10 mg/kg, route oral
How it was run: (§1)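 Rats were dosed orally at 10 mg/kg in 20% β-CD. Snapshot drug levels were taken in portal vein, plasma and brain at 0.5, 1.0, 3.0 and 6.0 h. AUC, brain/plasma ratio, Cmax, Tmax and Vss were derived from these levels.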

[13] = Terminal half life in rat at 1 mg/kg, iv and 10 mg/kg, po; assay type: ADME, organism-based; details: in vivo, read-out: beta t1/2 (converted)
How it was run: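 Non-crossover rat PK study with 1 mg/kg IV dosing and 10 mg/kg PO dosing in 20% β-CD. Plasma clearance and terminal half-life were determined.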

Plasma = assay: AUC in rat plasma at 10 mg/kg, po; assay type: ADME, organism-based; parameters: dose 10 mg/kg, route oral; details: in vivo; how it was run: as §1
[14] = molecular target: T2, Metabotropic glutamate receptor 5 (Homo sapiens, UniProt P41594); assay: Positive allosteric modulation of human mGluR5 expressed in HEK293 cells assessed as calcium mobilization; assay type: functional, cell-based
Target sequence in this assay (P41594 whole entry): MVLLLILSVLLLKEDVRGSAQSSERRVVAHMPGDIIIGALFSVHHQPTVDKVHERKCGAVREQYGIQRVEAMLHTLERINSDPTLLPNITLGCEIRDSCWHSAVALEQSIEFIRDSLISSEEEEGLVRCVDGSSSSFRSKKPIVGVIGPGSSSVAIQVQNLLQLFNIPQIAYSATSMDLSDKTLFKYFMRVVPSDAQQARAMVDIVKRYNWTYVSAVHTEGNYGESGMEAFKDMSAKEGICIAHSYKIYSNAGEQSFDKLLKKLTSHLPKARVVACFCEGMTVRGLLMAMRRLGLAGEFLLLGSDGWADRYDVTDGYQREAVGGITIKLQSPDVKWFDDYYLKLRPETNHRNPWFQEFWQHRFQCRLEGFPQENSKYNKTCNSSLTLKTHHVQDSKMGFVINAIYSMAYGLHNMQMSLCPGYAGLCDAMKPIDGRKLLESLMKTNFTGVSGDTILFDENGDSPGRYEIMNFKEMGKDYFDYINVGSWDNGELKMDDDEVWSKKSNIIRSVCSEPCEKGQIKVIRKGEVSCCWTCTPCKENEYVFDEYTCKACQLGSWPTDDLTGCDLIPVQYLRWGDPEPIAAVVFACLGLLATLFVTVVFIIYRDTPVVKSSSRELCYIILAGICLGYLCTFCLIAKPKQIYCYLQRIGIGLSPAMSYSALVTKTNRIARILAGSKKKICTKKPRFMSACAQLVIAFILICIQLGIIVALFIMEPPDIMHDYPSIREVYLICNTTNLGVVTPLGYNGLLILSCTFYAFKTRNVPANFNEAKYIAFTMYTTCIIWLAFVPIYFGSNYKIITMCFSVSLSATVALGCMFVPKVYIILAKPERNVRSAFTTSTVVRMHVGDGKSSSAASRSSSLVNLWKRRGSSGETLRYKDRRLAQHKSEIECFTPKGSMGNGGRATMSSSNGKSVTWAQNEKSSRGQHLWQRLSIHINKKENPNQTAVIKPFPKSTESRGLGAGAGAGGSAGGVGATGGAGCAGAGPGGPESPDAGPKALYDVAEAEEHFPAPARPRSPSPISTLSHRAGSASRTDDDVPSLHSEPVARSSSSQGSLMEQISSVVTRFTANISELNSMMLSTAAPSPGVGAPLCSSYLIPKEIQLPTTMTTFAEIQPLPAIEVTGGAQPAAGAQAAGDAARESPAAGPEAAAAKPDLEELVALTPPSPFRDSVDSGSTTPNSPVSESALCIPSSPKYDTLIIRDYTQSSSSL

[15] = Drug uptake in rat brain after 90 mins; assay type: ADME, tissue-based; details: read-out: Drug uptake
[16] = Solubility of the compound in fasted state simulated intestinal fluid; assay type: physicochemical
[17] = molecular target: Metabotropic glutamate receptor 5 (Rattus norvegicus) (UniProt P31424); assay: Positive allosteric modulation of wild type rat mGlu5 expressed in human HEK293 cells assessed as glutamate concentration response curve at 1 uM; assay type: cell-based
Rattus norvegicus [18] = assay: Antipsychotic activity in rat assessed as reversal of amphetamine-induced hyperlocomotion at 100 mg/kg, po; assay type: functional, organism-based; parameters: dose 100 mg/kg
How it was run: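 Rats given amphetamine to induce hyperlocomotion received the test agent orally at 100 mg/kg in 20% β-CD vehicle. Reversal of locomotor activity was measured.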

[19] = molecular target: Metabotropic glutamate receptor 5 (Rattus norvegicus) (UniProt P31424); assay: Positive allosteric modulation of rat mGlu5 expressed in human HEK293 cells relative to glutamate; assay type: cell-based
Rattus norvegicus [20] = assay: Volume of distribution at steady state in rat at 10 mg/kg, po; assay type: ADME, organism-based; parameters: dose 10 mg/kg, route oral; details: in vivo; how it was run: as §1
Brain [21] = assay: Tmax in rat brain at 10 mg/kg, po; assay type: ADME, organism-based; parameters: dose 10 mg/kg, route oral; details: in vivo; how it was run: as §1
[22] = AUC in rat brain at 10 mg/kg, po; assay type: ADME, organism-based; parameters: dose 10 mg/kg, route oral; how it was run: as §1
[23] = molecular target: Metabotropic glutamate receptor 6 (Homo sapiens, UniProt O15303); assay: Positive allosteric modulation of mGluR6
[24] = molecular target: Metabotropic glutamate receptor 1 (Homo sapiens, UniProt Q13255); assay: Positive allosteric modulation of mGluR1
[25] = system: Metabotropic glutamate receptor 5 (Rattus norvegicus), P31424 [T780A]; assay: Positive allosteric modulation of wild type rat mGlu5 receptor T780A mutant expressed in human HEK293 cells assessed as glutamate concentration response curve at 1 uM; assay type: cell-based
[26] = molecular target: T2, Metabotropic glutamate receptor 5; assay: Positive allosteric modulation of human mGlu5 expressed in HEK293 cells relative to glutamate; assay type: cell-based
Target sequence in this assay (P41594 21-1212 limits assumed): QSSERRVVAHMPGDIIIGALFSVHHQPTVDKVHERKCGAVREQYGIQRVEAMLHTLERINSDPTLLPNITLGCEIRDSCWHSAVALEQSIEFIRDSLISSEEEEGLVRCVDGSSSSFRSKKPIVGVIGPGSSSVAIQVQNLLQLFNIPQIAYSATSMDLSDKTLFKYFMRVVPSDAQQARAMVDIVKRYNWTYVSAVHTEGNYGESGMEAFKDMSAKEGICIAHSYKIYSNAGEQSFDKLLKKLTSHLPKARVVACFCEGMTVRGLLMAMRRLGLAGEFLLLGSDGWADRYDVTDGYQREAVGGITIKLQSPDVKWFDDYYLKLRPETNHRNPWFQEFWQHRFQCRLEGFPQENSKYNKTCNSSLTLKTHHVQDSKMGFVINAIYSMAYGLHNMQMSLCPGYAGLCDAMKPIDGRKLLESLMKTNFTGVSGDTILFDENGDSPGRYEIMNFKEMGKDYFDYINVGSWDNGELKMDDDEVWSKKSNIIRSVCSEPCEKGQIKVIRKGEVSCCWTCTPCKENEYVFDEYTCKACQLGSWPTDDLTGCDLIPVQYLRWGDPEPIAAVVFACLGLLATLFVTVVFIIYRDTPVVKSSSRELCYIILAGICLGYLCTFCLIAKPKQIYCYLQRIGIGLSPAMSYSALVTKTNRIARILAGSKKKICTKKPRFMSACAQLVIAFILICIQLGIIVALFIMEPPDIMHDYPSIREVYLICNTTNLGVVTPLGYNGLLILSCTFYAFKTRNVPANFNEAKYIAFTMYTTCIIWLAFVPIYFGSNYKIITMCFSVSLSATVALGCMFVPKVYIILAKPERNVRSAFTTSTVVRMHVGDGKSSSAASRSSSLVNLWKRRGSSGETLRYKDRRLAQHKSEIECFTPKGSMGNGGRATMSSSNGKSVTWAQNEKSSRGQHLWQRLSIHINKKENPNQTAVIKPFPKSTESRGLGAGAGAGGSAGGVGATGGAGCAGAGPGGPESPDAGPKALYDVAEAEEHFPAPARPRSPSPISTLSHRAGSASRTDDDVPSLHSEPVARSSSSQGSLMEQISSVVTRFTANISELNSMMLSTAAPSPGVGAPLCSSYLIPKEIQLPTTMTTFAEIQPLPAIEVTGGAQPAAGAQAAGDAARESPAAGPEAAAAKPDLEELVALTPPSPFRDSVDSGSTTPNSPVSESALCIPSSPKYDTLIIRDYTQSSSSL

[27] = molecular target: Metabotropic glutamate receptor 4 (Homo sapiens, UniProt Q14833); assay: Positive allosteric modulation of mGluR4
[28] = Cmax in rat brain at 10 mg/kg, po; assay type: ADME, organism-based; parameters: dose 10 mg/kg, route oral; how it was run: as §1
[29] = molecular target: Metabotropic glutamate receptor 2 (Homo sapiens, UniProt Q14416); assay: Positive allosteric modulation of mGluR2

T1 sequence (P31424 whole entry): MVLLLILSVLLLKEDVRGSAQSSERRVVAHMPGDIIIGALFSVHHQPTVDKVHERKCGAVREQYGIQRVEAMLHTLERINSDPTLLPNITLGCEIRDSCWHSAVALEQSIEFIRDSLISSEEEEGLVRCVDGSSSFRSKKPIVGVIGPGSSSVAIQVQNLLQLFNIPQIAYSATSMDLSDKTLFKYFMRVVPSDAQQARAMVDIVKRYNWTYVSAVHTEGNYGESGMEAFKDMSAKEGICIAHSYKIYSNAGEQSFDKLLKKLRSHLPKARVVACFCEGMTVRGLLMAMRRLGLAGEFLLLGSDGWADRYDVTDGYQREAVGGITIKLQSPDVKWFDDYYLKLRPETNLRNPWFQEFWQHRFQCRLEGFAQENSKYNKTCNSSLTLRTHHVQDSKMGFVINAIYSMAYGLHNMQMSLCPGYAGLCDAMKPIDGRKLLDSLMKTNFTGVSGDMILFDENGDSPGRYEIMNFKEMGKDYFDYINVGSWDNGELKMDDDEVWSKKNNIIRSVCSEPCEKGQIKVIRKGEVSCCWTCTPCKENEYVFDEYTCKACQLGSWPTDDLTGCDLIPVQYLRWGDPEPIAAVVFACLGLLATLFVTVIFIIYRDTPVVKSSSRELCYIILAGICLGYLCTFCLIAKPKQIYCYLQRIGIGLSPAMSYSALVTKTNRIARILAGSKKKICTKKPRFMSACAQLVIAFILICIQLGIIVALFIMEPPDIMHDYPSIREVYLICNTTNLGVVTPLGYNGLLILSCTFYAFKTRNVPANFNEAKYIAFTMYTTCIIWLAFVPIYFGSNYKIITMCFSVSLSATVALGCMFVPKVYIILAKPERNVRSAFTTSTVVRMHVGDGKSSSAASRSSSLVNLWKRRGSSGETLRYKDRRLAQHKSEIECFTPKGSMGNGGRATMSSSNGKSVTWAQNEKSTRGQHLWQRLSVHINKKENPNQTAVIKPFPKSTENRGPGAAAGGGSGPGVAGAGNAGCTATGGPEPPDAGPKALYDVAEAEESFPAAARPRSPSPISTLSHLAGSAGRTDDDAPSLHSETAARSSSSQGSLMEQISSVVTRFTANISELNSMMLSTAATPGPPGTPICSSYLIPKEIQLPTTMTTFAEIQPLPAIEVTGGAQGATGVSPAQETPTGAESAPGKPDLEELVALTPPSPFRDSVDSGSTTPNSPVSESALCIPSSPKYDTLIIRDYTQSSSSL
Chain of Metabotropic glutamate receptor 5 (Rattus norvegicus) (P31424 21-1203 limits assumed): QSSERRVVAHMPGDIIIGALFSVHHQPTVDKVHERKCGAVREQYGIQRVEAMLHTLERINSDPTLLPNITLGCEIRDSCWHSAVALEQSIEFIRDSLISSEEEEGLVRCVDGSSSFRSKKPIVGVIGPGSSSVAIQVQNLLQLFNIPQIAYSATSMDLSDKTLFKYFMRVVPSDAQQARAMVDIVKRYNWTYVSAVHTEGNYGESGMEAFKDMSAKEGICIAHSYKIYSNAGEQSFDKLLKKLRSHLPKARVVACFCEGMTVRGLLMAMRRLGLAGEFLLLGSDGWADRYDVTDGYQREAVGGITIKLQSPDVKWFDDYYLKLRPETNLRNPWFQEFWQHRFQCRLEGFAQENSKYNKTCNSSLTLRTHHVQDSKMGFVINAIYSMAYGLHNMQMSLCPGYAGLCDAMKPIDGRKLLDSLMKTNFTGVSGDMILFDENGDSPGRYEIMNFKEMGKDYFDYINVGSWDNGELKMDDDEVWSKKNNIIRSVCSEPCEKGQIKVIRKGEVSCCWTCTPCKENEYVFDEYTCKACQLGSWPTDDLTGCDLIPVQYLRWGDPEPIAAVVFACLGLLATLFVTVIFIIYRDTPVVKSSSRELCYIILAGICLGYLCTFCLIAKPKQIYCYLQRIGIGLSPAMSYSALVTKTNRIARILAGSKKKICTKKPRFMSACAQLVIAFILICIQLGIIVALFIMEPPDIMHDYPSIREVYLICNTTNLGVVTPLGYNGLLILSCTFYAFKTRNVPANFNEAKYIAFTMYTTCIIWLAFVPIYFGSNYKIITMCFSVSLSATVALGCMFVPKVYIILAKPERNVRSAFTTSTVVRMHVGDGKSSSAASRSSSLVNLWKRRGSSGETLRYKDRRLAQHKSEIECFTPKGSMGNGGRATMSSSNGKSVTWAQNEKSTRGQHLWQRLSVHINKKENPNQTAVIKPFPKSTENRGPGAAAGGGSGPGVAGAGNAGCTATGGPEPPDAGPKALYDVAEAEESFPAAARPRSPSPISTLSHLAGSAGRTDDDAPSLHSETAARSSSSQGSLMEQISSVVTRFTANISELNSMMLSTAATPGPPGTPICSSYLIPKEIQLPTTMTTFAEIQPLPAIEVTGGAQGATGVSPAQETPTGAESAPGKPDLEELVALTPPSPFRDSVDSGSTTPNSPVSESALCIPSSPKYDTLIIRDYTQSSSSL
Chain of Metabotropic glutamate receptor 5 (Rattus norvegicus), P31424 [T780A] (P31424 whole entry T780A): as the sequence (P31424 whole entry) above, with T780A counted along it
Chain of Metabotropic glutamate receptor 5 (Rattus norvegicus), P31424 [A809V] (P31424 whole entry A809V): as the sequence (P31424 whole entry) above, with A809V counted along it
Chain of Metabotropic glutamate receptor 5 (Rattus norvegicus), P31424 [P654F] (P31424 whole entry P654F): as the sequence (P31424 whole entry) above, with P654F counted along it

Compound: CCCOc1ccc(C(=O)NC2CCCCC2)cn1
EC50 ([1]; hek293): Not Active

Compound: O=C(NC1CCCCC1)c1ccc(OCc2ccccc2)nc1
Activity [2]: 21%
EC50 ([1]; read-out: EC50): 34 nM

Compound: CCCCOc1ccc(C(=O)Nc2ncc(F)cc2F)cc1
Activity [2]: 0%
EC50 ([1]; read-out: EC50): > 10000 nM

Compound: CCC(C)COc1ccc(C(=O)NC2CCCCC2)cn1 (racemic)
EC50 ([1]; read-out: EC50): 1080 nM

Compound: CCCCOc1ccc(C(=O)NC2CCC2)cc1
Activity [2]: 6.5%
EC50 ([1]; read-out: EC50): 5170 nM

Compound: O=C(NC1CCOCC1)c1ccc(OCc2ccccc2)nc1
EC50 ([1]; read-out: EC50): 3810 nM

Compound: CCCCCOc1ccc(C(=O)NC2CCCCC2)cn1
EC50 ([1]; read-out: EC50): 449 nM

Compound: O=C(NC1CCC1)c1ccc(C#Cc2cccc(F)c2)nc1
Ki [3]: 195 nM
EC50 ([1]; read-out: EC50): 16 nM

Compound: CCCCOc1ccc(C(=O)Nc2ccc(F)cc2F)cn1
Activity [2]: 5%
EC50 ([1]; read-out: EC50): 725 nM

Compound: O=C(NC1CCCCC1)c1ccc(OCc2ccc(F)cc2)nc1
EC50 ([1]; read-out: EC50): 251 nM

Compound: O=C(NC1CCC1)c1ccc(OCc2ccccc2)nc1
EC50 ([1]; read-out: EC50): 297 nM

Compound: CC(C)CCOc1ccc(C(=O)NC2CCCCC2)cn1
EC50 ([1]; read-out: EC50): 1140 nM

Compound: CCCC(C)Oc1ccc(C(=O)NC2CCCCC2)cn1 (stereo unspecified)
EC50 ([1]; hek293): Not Active

Compound: O=C(NC1CCCCC1)c1ccc(OCC2CC2)nc1
EC50 ([1]; hek293): Not Active

Compound: CCCCOc1ccc(C(=O)N(C)c2ccc(F)cc2F)cc1
EC50 ([1]; hek293): Not Active

Compound: CCCCOc1ccc(C(=O)NC2CCCCC2)cc1
Activity [2]: 12%
EC50 ([1]; read-out: EC50): 607 nM

Compound: CCCCOc1ccc(C(=O)NC2CCCCC2)cn1
Activity [2]: 27%
EC50 ([1]; read-out: EC50): 2490 nM

Compound: CCCCOc1ccc(C(=O)Nc2ccc(F)cn2)cn1
Activity [2]: 9.5%
EC50 ([1]; read-out: EC50): 1900 nM

Compound: O=C(NC1CCCCC1)c1ccc(OCC2CCCC2)nc1
Activity [2]: 0%
EC50 ([1]; read-out: EC50): 446 nM

The next lines start with results.

EC50 ([1]; read-out: pEC50 (converted)): 1620 nM
Compound: O=C(NC1CCOCC1)c1ccc(OCc2cccc(F)c2)nc1

EC50 ([1]; read-out: EC50): 29 nM
Compound: O=C(NC1CCCCC1)c1ccc(OCc2cccc(F)c2)nc1

EC50 ([1]; read-out: EC50): 15 nM
Compound: C[C@@H](NC(=O)c1ccc(OCc2cccc(F)c2)nc1)C1CCCCC1

EC50 ([1]; read-out: EC50): 83 nM
EC50 ([1]; read-out: pEC50 (converted)): 85.1 nM
Compound: O=C(N[C@@H](C1CC1)C(F)(F)F)c1ccc(OCc2cccc(F)c2)nc1

EC50 ([1]; read-out: EC50): 300 nM
Compound: O=C(NC1CCC1)c1ccc(OCc2cccc(F)c2)nc1

Ki [3]: > 100000 nM
EC50 ([1]; hek293, read-out: EC50): 33 nM
Compound: CCCCOc1ccc(C(=O)Nc2ccc(F)cc2F)cc1

PPB [4]: ≥ 0.99
Fu (Brain [5]): 1%
Activity [6]: inactive
EC50 [7]: > 10 µM
EC50 [8]: > 10 µM
EC50 [9]: > 10 µM
Activity [10]: inactive
PPB [11]: ≥ 0.99
Ratio AUC (Brain [12]): 0.05
half-life [13]: 300 min
AUC (Plasma): 23 µM·h
EC50 [14]: 70 nM
concentration at 1.5 h [15]: 7.4 µM
solubility [16]: < 20 µg/mL
fold change (FC) [17]: 5
Emax [19]: 83%
fold change (FC) [19]: 8.2
Vdss (Rattus norvegicus [20]): 2.3 L/kg
Tmax (Brain [21]): 30 min
AUC [22]: 1.2 µM·h
EC50 [23]: > 10 µM
EC50 [24]: > 10 µM
Activity [25]: inactive
Ki [3]: 153 nM
Emax [26]: 86%
fold change (FC) [26]: 10
EC50 [27]: > 10 µM
Cmax [28]: 435 nM
EC50 [29]: > 10 µM
Compound: C[C@@H](NC(=O)c1ccc(OCc2cccc(F)c2)nc1)C(C)(C)C
Activity (Rattus norvegicus [18]): Active

EC50 ([1]; read-out: EC50): 167 nM
Compound: C[C@H](NC(=O)c1ccc(OCc2cccc(F)c2)nc1)C1CCCCC1

EC50 ([1]; hek293): Not Active
Compound: O=C(NC1COC1)c1ccc(OCc2cccc(F)c2)nc1

EC50 [14]: 180 nM
Emax [26]: 70%
Compound: C[C@@H](NC(=O)c1ccc(OCc2cccc(F)c2)cc1)C(C)(C)C

EC50 ([1]; read-out: EC50): 136 nM
Compound: CC(C)(C)NC(=O)c1ccc(OCc2cccc(F)c2)nc1
